Measured values as given in ChEMBL document CHEMBL1122058, “Agents for the treatment of brain injury. 1. (Aryloxy)alkanoic acids” (J Med Chem, 1982).
Active and inactive are the calls of the source. The rule behind the calls is not given here.

What was measured:
[1] = Distribution coefficient (D %) between octanol and buffer of pH 7.4; type: physicochemical; details: octanol/water
[2] = Evaluated for Sodium ion content of Cerebrocortical slices in cat with addition of Triethylammonium Bicarbonate (TEAB) at a compound concentration of 1 X 10E-5 M.; type: functional, Felis catus
How it was run: (§1)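 Cat cerebral cortex slices (~150 mg, 0.5 mm) incubated aerobically 60 min at 37 °C in K+-rich (27 mM) Hepes-buffered saline-glucose with test compound as Na salt. HCO3- (NaHCO3 or TEAB) added from sidearm at 20 min to 10 mM final; HCO3- flasks gassed with 2.5% CO2/97.5% O2. Swelling by reweighing; Na+/K+ by flame photometry, Cl- by amperometric titration. Units: per g initial fresh weight; means ± SE, Student's t test.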

Felis catus [3] = organism: Felis catus; assay: Evaluated for chloride ion content of Cerebrocortical slices in cat with addition of Triethylammonium Bicarbonate (TEAB) at a compound concentration of 1 X 10E-5 M.; type: functional; how it was run: as §1
[4] = Evaluated for Potassium ion content of Cerebrocortical slices in cat with addition of Sodium Bicarbonate (NaHCO3) at a compound concentration of 1 X 10E-5 M; type: functional, Felis catus; how it was run: as §1
Felis catus [5] = organism: Felis catus; assay: Evaluated for Potassium ion content of Cerebrocortical slices in cat with addition of Sodium Bicarbonate (NaHCO3) at a compound concentration of 1 X 10E-7 M..; type: functional; how it was run: as §1
Felis catus [6] = organism: Felis catus; assay: In vitro inhibition of tissue swelling of Cerebrocortical slices from cat with addition of Sodium Bicarbonate (NaHCO3) at a compound concentration of 1 X 10E-5 M..; type: functional; how it was run: as §1
Felis catus [7] = organism: Felis catus; assay: Evaluated for Sodium ion content of Cerebrocortical slices in cat with addition of Sodium Bicarbonate (NaHCO3) at a compound concentration of 1 X 10E-5 M..; type: functional; how it was run: as §1
Rattus norvegicus [8] = organism: Rattus norvegicus; assay: Relative salidiuretic efficacy was scored in Rat; marked; type: functional, organism-based; details: Urine
[9] = Dissociation constant (pKa) (determined in 30% EtOH); type: physicochemical
Felis catus [10] = organism: Felis catus; assay: In vitro inhibition of HCO3- stimulated swelling in cat cerebrocortical tissue slice; type: functional; details: read-out: I 50; how it was run: as §1
[11] = In vitro inhibition of tissue swelling of Cerebrocortical slices from cat with addition of Triethylammonium Bicarbonate (TEAB) at a compound concentration of 1 X 10E-5 M.; type: functional, Felis catus; how it was run: as §1
Pan troglodytes [12] = organism: Pan troglodytes; assay: Relative salidiuretic efficacy was scored in chimpanzee; marked; type: functional, organism-based; details: Urine
Canis familiaris [13] = organism: Canis familiaris; assay: Relative salidiuretic efficacy was scored in dog; moderate; type: functional, organism-based; details: Canis lupus familiaris; Urine
Felis catus [14] = organism: Felis catus; assay: Evaluated for Potassium ion content of Cerebrocortical slices in cat with addition of Triethylammonium Bicarbonate (TEAB) at a compound concentration of 1 X 10E-5 M.; type: functional; how it was run: as §1
[15] = Evaluated for chloride ion content of Cerebrocortical slices in cat with addition of Sodium Bicarbonate (NaHCO3) at a compound concentration of 1 X 10E-5 M..; type: functional, Felis catus; how it was run: as §1
Felis catus [16] = organism: Felis catus; assay: In vitro inhibition of tissue swelling of Cerebrocortical slices from cat with addition of Sodium Bicarbonate (NaHCO3) at a compound concentration of 1 X 10E-7 M; type: functional; how it was run: as §1
[17] = Evaluated for Potassium ion content of Cerebrocortical slices in cat with addition of Sodium Bicarbonate (NaHCO3) and at a compound concentration of 1 X 10E-5 M; type: functional, Felis catus; how it was run: as §1
[18] = Evaluated for Potassium ion content of Cerebrocortical slices in cat with addition of Triethylammonium Bicarbonate (TEAB) and at a compound concentration of 1 X 10E-5 M.; type: functional, Felis catus; how it was run: as §1
Felis catus [19] = organism: Felis catus; assay: In vitro inhibition of tissue swelling of Cerebrocortical slices from cat with addition of Triethylammonium Bicarbonate (TEAB) and at a compound concentration of 1 X 10E-5 M.; type: functional; how it was run: as §1
[20] = Compound at a concentration of 1 X 10E-5 M along with addition of Sodium Bicarbonate (NaHCO3) was tested for percent bicarbonate stimulated swelling of Cerebrocortical slices in cat (in vitro); type: functional, Felis catus; how it was run: as §1
Rattus norvegicus [21] = organism: Rattus norvegicus; assay: Relative salidiuretic efficacy was scored in Rat; moderate; type: functional, organism-based; details: Urine
Felis catus [22] = organism: Felis catus; assay: In vitro inhibition of tissue swelling of Cerebrocortical slices from cat with addition of Sodium Bicarbonate (NaHCO3) and at a compound concentration of 1 X 10E-5 M; type: functional; how it was run: as §1
Pan troglodytes [23] = organism: Pan troglodytes; assay: Relative salidiuretic efficacy was scored in chimpanzee; moderate; type: functional, organism-based; details: Urine
Canis familiaris [24] = organism: Canis familiaris; assay: Relative salidiuretic efficacy was scored in dog; weak; type: functional, organism-based; details: Canis lupus familiaris; Urine
Felis catus [25] = organism: Felis catus; assay: Evaluated for chloride ion content of Cerebrocortical slices in cat with addition of Sodium Bicarbonate (NaHCO3) and at a compound concentration of 1 X 10E-5 M; type: functional; how it was run: as §1
Felis catus [26] = organism: Felis catus; assay: In vitro inhibition of HCO3- stimulated swelling in cat cerebrocortical tissue slice; No inhibition occurred; type: functional; details: read-out: I 50; how it was run: as §1
Felis catus [27] = assay: Mortality of animals recorded as the number of animals dead out of the total animals (16) taken for the study at dose 1 mg/kg; type: functional
How it was run: (§2)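 Adult conditioned cats (2.5–4 kg) under iv methohexital (13.25 mg/kg, plus 2.75 mg/kg if needed) received machine-induced acceleration/deceleration head injury. Forty min later they were paralysed with gallamine and ventilated with 6% O2/94% N2 for 60 min (arterial pO2 23 ± 1 torr). Drug was given iv 20 min post-injury, before hypoxemia. Mortality was scored as dead/total, chi-square tested.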

Felis catus [28] = assay: Relative salidiuretic efficacy was scored in cat upon intravenous administration of 20 mg/kg of Na salt; inactive; type: functional, organism-based; set-up: dose 20 mg/kg; details: Urine
Rattus norvegicus [29] = organism: Rattus norvegicus; assay: Relative salidiuretic efficacy was scored in Rat; inactive; type: functional, organism-based; details: Urine
Felis catus [30] = assay: Mortality of animals recorded as the number of animals dead out of the total animals (18) taken for the study at dose 30 mg/kg given q.i.d.; type: functional; how it was run: as §2
Rattus norvegicus [31] = organism: Rattus norvegicus; assay: Relative salidiuretic efficacy was scored in Rat; Marginal; type: functional, organism-based; details: Urine
Felis catus [32] = organism: Felis catus; assay: In vitro inhibition of HCO3- stimulated swelling in cat cerebrocortical tissue slice; At no concentration was swelling inhibited 100%; type: functional; details: read-out: I 50; how it was run: as §1
Canis familiaris [33] = organism: Canis familiaris; assay: Relative salidiuretic efficacy was scored in dog; inactive; type: functional, organism-based; details: Canis lupus familiaris; Urine

Compound `C[C@]1(C2CCCC2)Cc2cc(OCC(=O)O)c(Cl)c(Cl)c2C1=O` has a Distribution [1] of 90%, an Activity [2] of 100.9 µM/g and an Activity (Felis catus [3]) of 84.1 µM/g. For the same compound, the Activity [4] was 92.4 µM/g, the Activity (Felis catus [5]) was 98.4 µM/g and the Tissue swelling (Felis catus [6]) was 157 µL/g. For the same compound, the Activity (Felis catus [7]) was 101.8 µM/g, the Relative salidiuretic activity (Rattus norvegicus [8]) was “marked” and the pKa [9] was 3.9. The IC50 (Felis catus [10]) was 100 nM, the Tissue swelling [11] was 156 µM/g and the Relative salidiuretic activity (Pan troglodytes [12]) was “marked”. For the same compound, the Relative salidiuretic activity (Canis familiaris [13]) was “marked”, the Activity (Felis catus [14]) was 95.9 µM/g and the Activity [15] was 89 µM/g. It also gave a Tissue swelling (Felis catus [16]) of 232 µL/g.
For `C[C@@]1(C2CCCC2)Cc2cc(OCC(=O)O)c(Cl)c(Cl)c2C1=O`, the Activity [17] was 96.4 µM/g, the Distribution [1] was 90% and the Activity [18] was 93.6 µM/g. The Activity (Felis catus [19]) was 279 µM/g, the Activity [20] was 100 and the pKa [9] was 3.9. The Relative salidiuretic activity (Rattus norvegicus [21]) was “marked”, the Tissue swelling (Felis catus [22]) was 266 µL/g and the Relative salidiuretic activity (Pan troglodytes [23]) was “marked”. The Relative salidiuretic activity (Canis familiaris [24]) was “marked”, the Activity (Felis catus [25]) was 104.6 µM/g and the IC50 (Felis catus [26]) was > 10000 nM.
With `C[C@]1(C2CCCC2)Cc2cc(OCCCC(=O)O)c(Cl)c(Cl)c2C1=O` the Mortality (Felis catus [27]) was 5, the Distribution [1] was 99% and the pKa [9] was 5.7. For the same compound, the IC50 (Felis catus [10]) was 10 nM, the Relative salidiuretic activity (Felis catus [28]) was “inactive” and the Relative salidiuretic activity (Rattus norvegicus [29]) was “inactive”.
With `C[C@H]1CC2C(C(O)CC3(C)C2CC[C@]3(O)C(=O)COC(=O)CCC(=O)[O-])C2(C)C=CC(=O)C=C12.[Na+]` (some centres not stated) the Mortality (Felis catus [30]) was 9.
For `CCCC1(C2CCCC2)Cc2cc(OCCCC(=O)O)c(Cl)c(Cl)c2C1=O` (racemic), the Distribution [1] was 99.6%, the Relative salidiuretic activity (Rattus norvegicus [31]) was “Marginal” and the pKa [9] was 4.1. It also gave an IC50 (Felis catus [32]) of 8 nM.
With `CC1(c2ccccc2)Cc2cc(OCCCC(=O)O)c(Cl)c(Cl)c2C1=O` (racemic) the Distribution [1] was 99%, the pKa [9] was 6.4 and the Relative salidiuretic activity (Canis familiaris [33]) was “inactive”.
